Measured values taken from ChEMBL document CHEMBL1154807, “Synthesis and antibacterial activity of novel 3-O-carbamoyl derivatives of clarithromycin and 11,12-cyclic carbonate azithromycin” (2010).
≈ marks a conversion by molar mass, not a printed value.

Experiments:
Type in all cases: functional
Streptococcus pneumoniae [1] = experiment: Antibacterial activity against erythromycin-resistant Streptococcus pneumoniae A22072 by standard dilution assay
In short: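 Readout is minimal inhibitory concentration (MIC). The strain carries mef-encoded erythromycin resistance. It was tested within a six-strain Gram-positive panel alongside clarithromycin and azithromycin references.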

Streptococcus pneumoniae [2] = experiment: Antibacterial activity against erythromycin-resistant Streptococcus pneumoniae AB11 by standard dilution assay
In short: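 Readout is minimal inhibitory concentration (MIC). The strain carries both erm- and mef-encoded erythromycin resistance. It was tested within a six-strain Gram-positive panel alongside clarithromycin and azithromycin references.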

Staphylococcus aureus = experiment: Antibacterial activity against erythromycin-susceptible Staphylococcus aureus ATCC 25923 by standard dilution assay
Streptococcus pneumoniae [3] = experiment: Antibacterial activity against erythromycin-resistant Streptococcus pneumoniae B1 by standard dilution assay
In short: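 Readout is minimal inhibitory concentration (MIC). Erythromycin resistance in this strain is erm-encoded. It was tested within a six-strain Gram-positive panel alongside clarithromycin and azithromycin references.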

Streptococcus pyogenes = experiment: Antibacterial activity against erythromycin-susceptible Streptococcus pyogenes by standard dilution assay
Streptococcus pneumoniae [4] = experiment: Antibacterial activity against erythromycin-susceptible Streptococcus pneumoniae ATCC 49619 by standard dilution assay
In short: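 MIC read-out, determined against a panel of six Gram-positive strains: three erythromycin-susceptible and three erythromycin-resistant S. pneumoniae (erm, mef, or erm plus mef). Clarithromycin and azithromycin were run alongside as reference macrolides.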

SMILES | MIC (Streptococcus pneumoniae [1]) [µg/mL] | MIC (Streptococcus pneumoniae [2]) [µg/mL] | MIC (Staphylococcus aureus) [µg/mL] | MIC (Streptococcus pneumoniae [3]) [µg/mL] | MIC (Streptococcus pyogenes) [µg/mL] | MIC (Streptococcus pneumoniae [4]) [µg/mL]
CC[C@H]1OC(=O)[C@H](C)[C@@H](OC(=O)NCCc2ccccc2Cl)[C@H](C)[C@@H](O[C@@H]2O[C@H](C)C[C@H](N(C)C)[C@H]2O)[C@](C)(O)C[C@@H](C)CN(C)[C@H](C)[C@H]2OC(=O)O[C@@]21C | 16 (≈ 20 µM) | 8 (≈ 10 µM) | 32 (≈ 40.1 µM) | 32 (≈ 40.1 µM) | 8 (≈ 10 µM) | 4 (≈ 5.01 µM)
CC[C@H]1OC(=O)[C@H](C)[C@@H](OC(=O)NCc2ccccc2)[C@H](C)[C@@H](O[C@@H]2O[C@H](C)C[C@H](N(C)C)[C@H]2O)[C@](C)(O)C[C@@H](C)CN(C)[C@H](C)[C@H]2OC(=O)O[C@@]21C | 128 (≈ 171 µM) | 64 (≈ 85.3 µM) | 64 (≈ 85.3 µM) | 64 (≈ 85.3 µM) | 32 (≈ 42.7 µM) | 16 (≈ 21.3 µM)
CC[C@H]1OC(=O)[C@H](C)[C@@H](OC(=O)NCCc2ccccc2)[C@H](C)[C@@H](O[C@@H]2O[C@H](C)C[C@H](N(C)C)[C@H]2O)[C@](C)(O)C[C@@H](C)CN(C)[C@H](C)[C@H]2OC(=O)O[C@@]21C | 64 (≈ 83.8 µM) | 32 (≈ 41.9 µM) | 64 (≈ 83.8 µM) | 64 (≈ 83.8 µM) | 8 (≈ 10.5 µM) | 4 (≈ 5.24 µM)
CCCCNC(=O)O[C@H]1[C@H](C)[C@@H](O[C@@H]2O[C@H](C)C[C@H](N(C)C)[C@H]2O)[C@](C)(O)C[C@@H](C)CN(C)[C@H](C)[C@H]2OC(=O)O[C@]2(C)[C@@H](CC)OC(=O)[C@@H]1C | 128 (≈ 179 µM) | 32 (≈ 44.7 µM) | 64 (≈ 89.4 µM) | 64 (≈ 89.4 µM) | 8 (≈ 11.2 µM) | 8 (≈ 11.2 µM)
CCCCCNC(=O)O[C@H]1[C@H](C)[C@@H](O[C@@H]2O[C@H](C)C[C@H](N(C)C)[C@H]2O)[C@](C)(O)C[C@@H](C)CN(C)[C@H](C)[C@H]2OC(=O)O[C@]2(C)[C@@H](CC)OC(=O)[C@@H]1C | 64 (≈ 87.7 µM) | 32 (≈ 43.8 µM) | 64 (≈ 87.7 µM) | 32 (≈ 43.8 µM) | 16 (≈ 21.9 µM) | 4 (≈ 5.48 µM)
CC[C@H]1OC(=O)[C@H](C)[C@@H](O)[C@H](C)[C@@H](O[C@@H]2O[C@H](C)C[C@H](N(C)C)[C@H]2OC(C)=O)[C@](C)(O)C[C@@H](C)CN(C)[C@H](C)[C@@H](O)[C@]1(C)O | 128 (≈ 202 µM) | 256 (≈ 405 µM) | 128 (≈ 202 µM) | 128 (≈ 202 µM) | 128 (≈ 202 µM) | 128 (≈ 202 µM)
CC[C@H]1OC(=O)[C@H](C)[C@@H](O)[C@H](C)[C@@H](O[C@@H]2O[C@H](C)C[C@H](N(C)C)[C@H]2OC(C)=O)[C@@](C)(OC)C[C@@H](C)C(=O)[C@H](C)[C@@H](O)[C@]1(C)O | 128 (≈ 203 µM) | 256 (≈ 405 µM) | 128 (≈ 203 µM) | 128 (≈ 203 µM) | 128 (≈ 203 µM) | 128 (≈ 203 µM)
CC[C@H]1OC(=O)[C@H](C)[C@@H](OC(=O)NCc2ccc(OC)cc2)[C@H](C)[C@@H](O[C@@H]2O[C@H](C)C[C@H](N(C)C)[C@H]2O)[C@](C)(O)C[C@@H](C)CN(C)[C@H](C)[C@H]2OC(=O)O[C@@]21C | 128 (≈ 164 µM) | 64 (≈ 82.1 µM) | 128 (≈ 164 µM) | 64 (≈ 82.1 µM) | 16 (≈ 20.5 µM) | 8 (≈ 10.3 µM)
CC[C@H]1OC(=O)[C@H](C)[C@@H](OC(=O)NCc2ccc(F)cc2)[C@H](C)[C@@H](O[C@@H]2O[C@H](C)C[C@H](N(C)C)[C@H]2O)[C@](C)(O)C[C@@H](C)CN(C)[C@H](C)[C@H]2OC(=O)O[C@@]21C | 32 (≈ 41.7 µM) | 64 (≈ 83.3 µM) | 64 (≈ 83.3 µM) | 64 (≈ 83.3 µM) | 16 (≈ 20.8 µM) | 4 (≈ 5.21 µM)
CC[C@H]1OC(=O)[C@H](C)[C@@H](O[C@H]2C[C@@](C)(OC)[C@@H](O)[C@H](C)O2)[C@H](C)[C@@H](O[C@@H]2O[C@H](C)C[C@H](N(C)C)[C@H]2O)[C@](C)(O)C[C@@H](C)CN(C)[C@H](C)[C@@H](O)[C@]1(C)O [AZITHROMYCIN] | 4 (≈ 5.34 µM) | 256 (≈ 342 µM) | 0.25 (≈ 0.334 µM) | 128 (≈ 171 µM) | 0.12 (≈ 0.16 µM) | 0.03 (≈ 0.0401 µM)
CC[C@H]1OC(=O)[C@H](C)[C@@H](O[C@H]2C[C@@](C)(OC)[C@@H](O)[C@H](C)O2)[C@H](C)[C@@H](O[C@@H]2O[C@H](C)C[C@H](N(C)C)[C@H]2O)[C@](C)(OC)C[C@@H](C)C(=O)[C@H](C)[C@@H](O)[C@]1(C)O [CLARITHROMYCIN] | 4 (≈ 5.35 µM) | 128 (≈ 171 µM) | 0.12 (≈ 0.16 µM) | 64 (≈ 85.6 µM) | 0.12 (≈ 0.16 µM) | 0.03 (≈ 0.0401 µM)
